ChEMBL document CHEMBL3739406, “Trisubstituted Thieno[3,2-b]pyrrole 5-Carboxamides as Potent Inhibitors of Alphaviruses” (J Med Chem, 2015)
Active and inactive are the calls of the source. The rule behind the calls is not given here.

What was measured:
Chikungunya virus [1] = assay: Antiviral activity against wild type Chikungunya virus IMT infected in HEK293T cells assessed as inhibition of infectivity measured at 24 hrs postinfection by FITC/DAPI staining based array scan VTI HCS reader analysis; assay type: functional, cell-based; conditions: HEK-293T
[2] = Selectivity index, ratio of CC50 for HEK293T cells to EC50 for Chikungunya virus infected in HEK293T cells; assay type: toxicity, cell-based, HEK-293T; conditions: human, read-out: Ratio CC50/EC50
Onyong-nyong virus = assay: Antiviral activity against O'nyong-nyong virus infected in HEK293T cells assessed as inhibition of infectivity measured at 24 hrs postinfection by FITC/DAPI staining based array scan VTI HCS reader analysis; assay type: functional, cell-based; conditions: HEK-293T
[3] = Cytotoxicity against HEK293T cells assessed as reduction in cell viability after 24 hrs by cell titer-glo luminescent cell viability assay; assay type: cell-based, HEK-293T; conditions: human
In short: (§1)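 HEK 293T cells, 3 × 10⁴/well, seeded overnight, then exposed 24 h to compound (0.01–100 μM, triplicate) in DMEM pH 6.8 with 10% FBS. Viability read by CellTiter-Glo luminescence. Normalized to untreated (100%) and medium blank (0%); CC50 by five-parameter curve fit.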

Chikungunya virus [4] = assay: Antiviral activity against Chikungunya virus infected in HEK293T cells assessed as reduction of infectivity measured at 24 hrs postinfection by gaussia luciferase reporter gene assay; assay type: functional, cell-based; conditions: HEK-293T
[5] = Cytotoxicity against HEK293T cells assessed as cell viability at antiviral EC50 after 24 hrs by cell titer-glo luminescent cell viability assay; assay type: cell-based, HEK-293T; conditions: human, read-out: Activity; in short: as §1
Chikungunya virus [6] = assay: Antiviral activity against wild type Chikungunya virus IMT infected in HEK293T cells assessed as inhibition of infectivity at 5 uM measured at 24 hrs postinfection by FITC/DAPI staining based array scan VTI HCS reader analysis; assay type: functional; conditions: HEK-293T
Chikungunya virus [7] = assay: Antiviral activity against wild type Chikungunya virus IMT infected in HEK293T cells assessed as inhibition of nsP1 protein expression measured at 24 hrs postinfection by Western blot method; assay type: functional, cell-based; conditions: HEK-293T
Chikungunya virus [8] = assay: Antiviral activity against wild type Chikungunya virus IMT infected in HEK293T cells assessed as inhibition of nsP3 protein expression measured at 24 hrs postinfection by Western blot method; assay type: functional, cell-based; conditions: HEK-293T
Chikungunya virus [9] = assay: Antiviral activity against wild type Chikungunya virus IMT infected in HEK293T cells assessed as inhibition of capsid protein expression measured at 24 hrs postinfection by Western blot method; assay type: functional, cell-based; conditions: HEK-293T
Chikungunya virus [10] = assay: Antiviral activity against wild type Chikungunya virus IMT infected in HEK293T cells assessed as inhibition of E2 protein expression measured at 24 hrs postinfection by Western blot method; assay type: functional, cell-based; conditions: HEK-293T
HEK293 = assay: Toxicity in HEK293T cells infected with Chikungunya virus IMT assessed as reduction in beta-actin protein expression at 0.1 to 5 uM measured at 24 hrs postinfection by Western blot method; assay type: cell-based; conditions: human, hek293, 24 h
Chikungunya virus [11] = assay: Antiviral activity against wild type Chikungunya virus IMT infected in HEK293T cells assessed as reduction of viral nsP1 gene expression measured at 24 hrs postinfection by qRT-PCR method; assay type: functional, cell-based; conditions: HEK-293T
Chikungunya virus [12] = assay: Antiviral activity against wild type Chikungunya virus IMT infected in HEK293T cells assessed as reduction of viral nsP1 gene expression at 2.5 uM measured at 24 hrs postinfection by qRT-PCR method relative to control; assay type: functional, HEK-293T
Sindbis virus = assay: Antiviral activity against wild type Sindbis virus infected in HEK293T cells assessed as inhibition of infectivity measured at 24 hrs postinfection by FITC/DAPI staining based array scan VTI HCS reader analysis; assay type: functional, organism-based; conditions: HEK-293T
Chikungunya virus [13] = assay: Antiviral activity against wild type Chikungunya virus IMT infected in HEK293T cells assessed as reduction of viral E1 gene expression measured at 24 hrs postinfection by qRT-PCR method; assay type: functional, cell-based; conditions: HEK-293T
Chikungunya virus [14] = assay: Antiviral activity against wild type Chikungunya virus IMT infected in HEK293T cells assessed as reduction of viral E1 gene expression at 2.5 uM measured at 24 hrs postinfection by qRT-PCR method relative to control; assay type: functional, HEK-293T
Chikungunya virus [15] = assay: Antiviral activity against wild type Chikungunya virus IMT infected in HEK293T cells assessed as inhibition of nsP1 protein expression at 5 uM measured at 24 hrs postinfection by Western blot method; assay type: functional, cell-based; conditions: HEK-293T
Chikungunya virus [16] = assay: Antiviral activity against wild type Chikungunya virus IMT infected in HEK293T cells assessed as inhibition of nsP3 protein expression at 5 uM measured at 24 hrs postinfection by Western blot method; assay type: functional, cell-based; conditions: HEK-293T
Chikungunya virus [17] = assay: Antiviral activity against wild type Chikungunya virus IMT infected in HEK293T cells assessed as inhibition of viral capsid protein at 5 uM measured at 24 hrs postinfection by Western blot method; assay type: functional, cell-based; conditions: HEK-293T
Chikungunya virus [18] = assay: Antiviral activity against wild type Chikungunya virus IMT infected in HEK293T cells assessed as inhibition of E2 protein expression at 5 uM measured at 24 hrs postinfection by Western blot method; assay type: functional, cell-based; conditions: HEK-293T

| Structure (SMILES) | EC50 (Chikungunya virus [1]) [µM] | inhibition (Chikungunya virus [1]) | selectivity ratio [2] | CC50 at 24 h [3] [µM] | EC50 (Chikungunya virus [4]) [µM] | viability at 24 h [5] [%] | inhibition at 5 µM (Chikungunya virus [6]) [%] | other results |
| --- | --- | --- | --- | --- | --- | --- | --- | --- |
| CCCNC(=O)C1CCN(C(=O)c2cc3sc(Br)cc3n2Cc2ccc(OC)cc2)CC1 | 1.96 | Dose-dependent effect | > 32 | > 100 | 3.1 | > 80 | 60 | EC50 (Onyong-nyong virus): 2.58 µM; inhibition (Chikungunya virus [7]): Dose-dependent effect; inhibition (Chikungunya virus [8]): Dose-dependent effect; inhibition (Chikungunya virus [9]): Dose-dependent effect; inhibition (Chikungunya virus [10]): Dose-dependent effect; Activity (HEK293): Non-toxic; Activity (Chikungunya virus [11]): Dose-dependent effect; fold change (FC) (Chikungunya virus [12]): 100; EC50 (Sindbis virus): 1.14 µM; Activity (Chikungunya virus [13]): Dose-dependent effect; fold change (FC) (Chikungunya virus [14]): 100 |
| CCCNC(=O)C1CCN(C(=O)c2cc3sc(CO)cc3n2Cc2ccc(OC)cc2)CC1 | 2.39 | Dose-dependent effect | 3.6 | 15.5 | 4.33 | > 80 | 60 | inhibition (Chikungunya virus [7]): Dose-dependent effect; inhibition (Chikungunya virus [8]): Dose-dependent effect; inhibition (Chikungunya virus [9]): Dose-dependent effect; inhibition (Chikungunya virus [10]): Dose-dependent effect; Activity (HEK293): Non-toxic; Activity (Chikungunya virus [11]): Dose-dependent effect; Activity (Chikungunya virus [13]): Dose-dependent effect |
| COc1ccc(Cn2c(C(=O)N3CCC(C(=O)NC4CC4)CC3)cc3sccc32)cc1 | 5.59 | Dose-dependent effect | 2.8 | 21.4 | 7.59 | > 80 | – | – |
| CCCNC(=O)C1CCN(C(=O)c2cc3sc(-c4ccccc4)cc3n2Cc2ccc(OC)cc2)CC1 | 3.08 | Dose-dependent effect | > 26 | > 100 | 3.85 | > 80 | – | – |
| CCCNC(=O)C1CCN(C(=O)c2cc3sc(C)cc3n2Cc2ccc(OC)cc2)CC1 | 3.27 | Dose-dependent effect | 10 | 36.3 | 3.6 | > 80 | – | – |
| NC(=O)c1ncn([C@@H]2O[C@H](CO)[C@@H](O)[C@H]2O)n1 [RIBAVIRIN] | 20 | Dose-dependent effect | – | – | 13.1 | > 80 | 10 | EC50 (Onyong-nyong virus): 18.4 µM; inhibition (Chikungunya virus [15]): inactive; inhibition (Chikungunya virus [16]): inactive; inhibition (Chikungunya virus [17]): inactive; inhibition (Chikungunya virus [18]): inactive; EC50 (Sindbis virus): 5.12 µM |
| CCCNC(=O)C1CCN(C(=O)c2cc3sc(C#N)cc3n2Cc2ccc(OC)cc2)CC1 | 8.23 | Dose-dependent effect | > 20 | > 100 | 4.9 | > 80 | – | – |
| CCCNC(=O)C1CCN(C(=O)c2cc3sccc3n2Cc2ccc(OC)cc2)CC1 | 6.55 | Dose-dependent effect | 2.7 | 18.8 | 7 | > 80 | – | – |
